Screening data as filed in PubChem.
Compounds with a hit are over-represented: about 3.3% of the library has one in this group of screens.
DENV2 CPE – inhibitors of DENV2 cytopathic effect, primary screen, cell-based, plate reader, single concentration; DENV2-infected cells, cytopathic effect rescue; CPE inhibition, % at 9.99 µM; 350,000 tested, 1.7% active; AID 651640, 2012; in the data active = CPE inhibition above about 20%, passing the limit was not always enough; inconclusive = no clear call, values can overlap the other calls; tested in BHK-21 cells
PglD DTNB – C. jejuni PglD acetyltransferase inhibitors, primary screen, biochemical, DTNB colorimetric, single point. purified PglD enzyme, DTNB colorimetric CoA detection. AID 602405, 2012. inhibition, % at 12.5 µM. 360,000 tested, 0.098% active; in the data active = inhibition above about 16%, passing the limit was not always enough; inconclusive = no clear call, values can overlap the other calls
XiGFP reactiv – activators of inactive X chromosome reactivation, primary screen, imaging, XiGFP fibroblasts, GFP high-content imaging, set 2. XiGFP mouse fibroblasts, % GFP-positive cells imaging, 3 d; cells co-treated with 5-aza-dC sensitizer; scaled so ellipticine positive control = 100%. activation, % at 7.58 µM. 360,000 tested, 0.055% active. AID 743238, 2013;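 active = mean normalized replicate activation at least 10% and every replicate at or above 10%; inconclusive = only one of the two criteria met; inactive = mean below 10% and not all replicates reach 10%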
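Assay system – SV40-immortalized XiGFP fibroblast cells, line 68-5-11 · Buffer or medium – DMEM supplemented with 5-aza-dC as sensitizing agent · Dosing – one concentration, pinned · Benchmarks – positive control ellipticine, 6 µM final · Times – 3 days compound exposure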
E-selectin induc – E-selectin induction in HUVECs, primary screen, imaging, HUVEC, immunofluorescence imaging, single point. normalized: neutral wells 0, TNF-alpha wells 100. activation, % at 7.58 µM. 260,000 tested, 0.37% active;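 active = mean E-selectin-positive cell signal at least 10% of the positive control, reached in at least 60% of replicates, without over 20% cell loss; inconclusive = no rule given, readout overlaps actives, possibly toxicity-flagged; inactive = the rest, including those meeting only one limit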
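Read-out: % PE-positive cells | Test system: HUVEC | Doses: One compound dose added by pin transfer | Buffer or medium: EGM-2 over gelatin coat | Signal: Immunofluorescence imaging | Benchmarks: TNF-alpha, DMSO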
FGF22 binding – binders of human FGF22 protein, primary screen, FGF22 synaptogenesis inhibitor project, biophysical, thermal shift, single point; recombinant FGF22 thermal shift, SYPRO orange fluorescence; percent of sucrose octasulfate shift, DMSO zero; activity (Tm shift, normalised), % at 9.99 µM; 340,000 tested, 1.5% active; AID 651658, 2012;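 active = mean Tm shift, scaled 0 neutral to 100 positive control, at about 1.3% or above, every replicate too, limit read from the data; inconclusive = no clear call, values can overlap the other calls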
Target sequence (Q9HCT0 whole entry, looked up): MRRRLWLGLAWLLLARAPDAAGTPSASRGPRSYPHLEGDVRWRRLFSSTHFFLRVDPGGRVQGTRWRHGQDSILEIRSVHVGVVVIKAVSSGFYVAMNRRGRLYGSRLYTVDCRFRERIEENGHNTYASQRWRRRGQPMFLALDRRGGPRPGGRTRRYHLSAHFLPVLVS
C2C12 statin – suppressors of statin myotoxicity in C2C12 myotubes, primary screen, cell-based, single point, plate reader | C2C12 myotubes + simvastatin, ATP luminescence, 48 h; scaled: DMSO 0, geranylgeraniol control 100 | rescue of ATP level, % at 7.49 µM | 330,000 tested, 0.78% active | AID 602340, 2012;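 active = mean ATP rescue above about 67%, or every replicate alone reaching that limit, limit read from the data, passing the limit was not always enough; inconclusive = no clear call, values can overlap the other calls; inactive = mean under the limit and some replicate under it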;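 note: myotubes were challenged with 10 µM simvastatin during compound exposure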
PglD confirm – PglD acetyltransferase inhibitors, confirmation, biochemical, DTNB absorbance, single point, cherry-picked samples. Purified C. jejuni PglD, DTNB absorbance 412 nm. 320 tested, under 10 active. AID 743156, 2013. shares compounds with PglD DTNB. inhibition, % at 20 µM;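 active = mean inhibition across replicates of at least 20% with every single replicate also at 20% or more; inconclusive = mean inhibition at least 20% but some replicate falls below 20%; inactive = mean inhibition under 20% and not all replicates reach it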;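 note: initial rate of CoA release by acetyl transfer from AcCoA to the UDP-4-amino sugar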
A number is an active result.

How did O=S(=O)(c1ccc(F)cc1)N1CCCC(CO)C1 (configuration not stated) do in these assays?
PglD DTNB: 33; C2C12 statin: inactive; PglD confirm: inactive

Results for Cc1noc(C)c1NC(=O)N(C)C[C@@H]1Oc2ccc(NS(=O)(=O)c3c(C)noc3C)cc2CC(=O)N([C@@H](C)CO)C[C@H]1C ?
DENV2 CPE: inconclusive; PglD DTNB: inactive; XiGFP reactiv: inactive; E-selectin induc: inactive; FGF22 binding: inactive; C2C12 statin: inactive

Results for CCC(=O)N1CCC2(CC1)CN(C(=O)CN1CCOCC1)[C@@H](CO)c1[nH]c3cc(OC)ccc3c12 ?
DENV2 CPE: inactive; XiGFP reactiv: inactive; E-selectin induc: inactive; FGF22 binding: inactive

Results for O=C(NCCN1CCCCC1)Nc1ccc(F)cc1F ?
DENV2 CPE: inactive; PglD DTNB: 24.2; XiGFP reactiv: inactive; E-selectin induc: inactive; FGF22 binding: inactive; C2C12 statin: inactive; PglD confirm: inactive

Results for Cc1ccc(S(=O)(=O)N[C@H]2CC[C@H](CCNC(=O)C3CCCCC3)O[C@@H]2CO)cc1 ?
DENV2 CPE: inactive; PglD DTNB: inactive; XiGFP reactiv: inactive; E-selectin induc: inactive; FGF22 binding: inactive; C2C12 statin: inactive

How did CCc1ccccc1NC(=S)NC1CC2CCC(C1)N2Cc1ccco1 (configuration not stated) do in these assays?
DENV2 CPE: inactive; PglD DTNB: inactive; FGF22 binding: inactive; C2C12 statin: inactive

Results for COc1ccc2c3c(n(C)c2c1)[C@H](CO)NCC31CN(Cc2ccc(-c3ccccn3)cc2)C1 ?
DENV2 CPE: inactive; XiGFP reactiv: inactive; E-selectin induc: inactive

How did COc1ccc(CONS(=O)(=O)c2ccc(NC(C)=O)cc2)cc1Cl do in these assays?
PglD DTNB: 22; C2C12 statin: inactive; PglD confirm: inactive

Results for C=CCNc1nc(Cl)nc(Nc2ccc(OCC)cc2)n1 ?
DENV2 CPE: inactive; PglD DTNB: 29.3; XiGFP reactiv: inactive; FGF22 binding: inactive; PglD confirm: inactive

How did COc1ccc(CNCc2cccc(Cl)c2)cc1 do in these assays?
DENV2 CPE: inactive; PglD DTNB: 30; XiGFP reactiv: inactive; E-selectin induc: inactive; FGF22 binding: inactive; PglD confirm: inactive

How did C[C@@H]1CCCCO[C@H](CN(C)C(=O)C2CCCCC2)[C@@H](C)CN([C@@H](C)CO)C(=O)c2cc(NS(=O)(=O)c3cn(C)cn3)ccc2O1 do in these assays?
DENV2 CPE: inactive; PglD DTNB: inactive; XiGFP reactiv: inactive; E-selectin induc: inactive; FGF22 binding: inactive

Results for CCn1c(SCc2nc3sc(C(=O)O)c(C)c3c(=O)[nH]2)nc2ccccc21 ?
PglD DTNB: 27.6; C2C12 statin: inactive; PglD confirm: 47.3

How did Cc1ccc(CN(c2ccc(C(=O)NCc3ccc4c(c3)OCO4)cc2)S(C)(=O)=O)cc1 do in these assays?
PglD DTNB: 27; C2C12 statin: inactive; PglD confirm: inactive

What do the screens show for `COc1ccc(C[C@H]2CCc3cnnn3COCCNC2=O)cc1`?
XiGFP reactiv: inactive

Results for O=C(C1CC1)N(CCc1ccccc1)Cc1nc2ccccc2c(=O)[nH]1 ?
PglD DTNB: inactive; C2C12 statin: inactive

Results for Cc1cccc(N(Cc2cc3ccccc3[nH]c2=O)C(=O)c2ccco2)c1C ?
PglD DTNB: 31.5; C2C12 statin: inactive; PglD confirm: inactive

What do the screens show for `c1cncc(CNc2nc(-c3cccnc3)nc3ccccc23)c1`?
DENV2 CPE: inactive; PglD DTNB: 24; XiGFP reactiv: inactive; FGF22 binding: inactive; C2C12 statin: inactive; PglD confirm: inactive

How did C[C@@H]1CCCCO[C@@H](CN(C)S(C)(=O)=O)[C@@H](C)CN([C@H](C)CO)C(=O)c2cc(NC(=O)C3CCCCC3)ccc2O1 do in these assays?
DENV2 CPE: inactive; PglD DTNB: inactive; XiGFP reactiv: inactive; E-selectin induc: inactive; FGF22 binding: inactive; C2C12 statin: inactive

Results for COC(=O)C[C@H]1C[C@H]2c3cc(NC(=O)CC4CC4)ccc3O[C@H]2[C@H](CO)O1 ?
DENV2 CPE: inactive; PglD DTNB: inactive; XiGFP reactiv: inactive; E-selectin induc: inactive; FGF22 binding: inactive; C2C12 statin: inactive

How did CCC(=O)N1C[C@H](C)[C@H](OC)CN(C)C(=O)c2ccc(NC(=O)C3CC3)cc2OC[C@H]1C do in these assays?
DENV2 CPE: inactive; PglD DTNB: inactive; XiGFP reactiv: inactive; E-selectin induc: inactive; FGF22 binding: inactive; C2C12 statin: inactive

What do the screens show for `COc1ccc(CN(C)C[C@H]2Oc3ccc(NS(=O)(=O)c4cn(C)cn4)cc3C(=O)N([C@@H](C)CO)C[C@@H]2C)cc1`?
DENV2 CPE: inactive; PglD DTNB: inactive; XiGFP reactiv: inactive; E-selectin induc: inactive; FGF22 binding: inactive; C2C12 statin: inactive

Results for O=C1C2C3c4ccccc4C(c4ccccc43)C2C(=O)N1Cc1ccco1 (configuration not stated) ?
PglD DTNB: 23.6; C2C12 statin: inactive; PglD confirm: inactive

How did CCC(=O)C1=C(O)C(c2cccc(Oc3ccccc3)c2)CCC1=O (configuration not stated) do in these assays?
DENV2 CPE: inactive; PglD DTNB: 27.8; XiGFP reactiv: inactive; FGF22 binding: inactive; C2C12 statin: inactive; PglD confirm: inactive

What do the screens show for `O=C(CCCCCN1C(=O)c2cccc3cccc(c23)C1=O)NCCCO`?
DENV2 CPE: inactive; PglD DTNB: inactive; XiGFP reactiv: inactive; E-selectin induc: inactive; FGF22 binding: inactive; C2C12 statin: inactive

Results for C[C@@H]1CN([C@@H](C)CO)C(=O)Cc2cc(NC(=O)CCC(F)(F)F)ccc2O[C@@H]1CN(C)Cc1ccc(Oc2ccccc2)cc1 ?
DENV2 CPE: inactive; PglD DTNB: inactive; XiGFP reactiv: inactive; E-selectin induc: inactive; FGF22 binding: inactive; C2C12 statin: inactive

Results for CCOC(=O)C1CCCN(C2CC(=O)N(c3ccccc3)C2=O)C1 (configuration not stated) ?
DENV2 CPE: inactive; PglD DTNB: 27.2; XiGFP reactiv: inactive; E-selectin induc: inactive; FGF22 binding: inactive; PglD confirm: inactive

How did C[C@@H]1CN([C@H](C)CO)C(=O)c2cc(NC(=O)CCCCCC(=O)Nc3ccccc3N)ccc2O[C@H]1CN(C)S(=O)(=O)c1cccs1 do in these assays?
DENV2 CPE: inactive; XiGFP reactiv: inactive; FGF22 binding: inactive
